Assay results reported in ChEMBL document CHEMBL1127738, “14 alpha,14' beta-[Dithiobis[(2-oxo-2,1-ethanediyl)imino]]bis (7,8-dihydromorphinone) and 14 alpha,14' beta-[dithiobis[(2-oxo-2,1- ethanediyl)imino]]bis[7,8-dihydro-N-(cyclopropylmethyl)normorphinone]: chemistry and opioid binding properties” (J Med Chem, 1994).
pIC50: −log10 of the molar value. Square brackets hold non-standard residues; d marks the D form. Peptide text beside a SMILES is read from it. * marks the point of attachment. Tyr(Nα,Nα-allyl2) = C=CCN(CC=C)[C@@H](Cc1ccc(O)cc1)C(=O)*; Aib = CC(C)(N)C(=O)O

Legend:
[1] = biological target: Mu-type opioid receptor (Bos taurus) (UniProt P79350); experiment: Evaluation for the ability of mu opioids to protect the [3H]DAMGO binding site from alkylation
How it was run: (§1)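 Protection assay on TPCK-pretreated calf striatal membranes. Membranes were preincubated with 100 nM protecting opioid in 50 mM Tris-HCl pH 7.5 for 30 min at 37 °C. The disulfide ligand (40 or 80 nM) was then added for 2 min at 37 °C in 2 mL. After four centrifugal washes, 0.25 nM [3H]DAMGO binding was measured. Results are % of untreated control; mean ± SE, three experiments in triplicate.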

[2] = biological target: Mu-type opioid receptor (Bos taurus) (UniProt P79350); experiment: Effect of DTT on Wash-Resistant Inhibition of [3H]DAMGO at 10 nM of the compound
How it was run: (§2)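 They were then given 40 mM DTT for 10 min at 4 °C in 2 mL of 50 mM Tris-HCl pH 7.5, followed by four centrifugal washes. […] Results are % of control without ligand or DTT; mean ± SE, three experiments in triplicate.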

Mu-type opioid receptor = Mu-type opioid receptor (Bos taurus, UniProt P79350); experiment: Evaluation for the inhibition of mu opioid binding to bovine striatal membranes by the affinity ligand 0.25 nM [3H]DAMGO radiolabeled opioid; design: species or system Striatum, Membrane
How it was run: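 Competition binding on bovine striatal membranes: twelve compound concentrations with radioligand in 1 mL of 50 mM Tris-HCl pH 7.5 at 25 °C, with 5 mM MgCl2 and 0.1 mM PMSF. Incubation was 60 min for [3H]DAMGO and [3H]U69,593 and 4 h for [3H]pCl-DPDPE. […] Filtration used PEI-soaked filters for the κ and δ ligands. Mean IC50 ± SE, three experiments.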

[3] = biological target: Mu-type opioid receptor (Bos taurus) (UniProt P79350); experiment: Evaluation for the ability of mu opioid to protect the [3H]DAMGO binding site from alkylation
[4] = biological target: Mu-type opioid receptor (Bos taurus) (UniProt P79350); experiment: Effect of DTT on Wash-Resistant Inhibition of [3H]DAMGO by 10 nM; how it was run: as §2
[5] = biological target: Delta-type opioid receptor (Homo sapiens) (UniProt P41143); experiment: Evaluation for the ability of delta opioids to protect the [3H]DAMGO binding site from alkylation; details: Bos taurus; how it was run: as §1
[6] = biological target: Kappa-type opioid receptor (Homo sapiens) (UniProt P41145); experiment: Evaluation for the ability of kappa opioids to protect the [3H]-DAMGO binding site from alkylation; details: Bos taurus; how it was run: as §1
Chain of Kappa-type opioid receptor (Homo sapiens) (P41145 whole entry): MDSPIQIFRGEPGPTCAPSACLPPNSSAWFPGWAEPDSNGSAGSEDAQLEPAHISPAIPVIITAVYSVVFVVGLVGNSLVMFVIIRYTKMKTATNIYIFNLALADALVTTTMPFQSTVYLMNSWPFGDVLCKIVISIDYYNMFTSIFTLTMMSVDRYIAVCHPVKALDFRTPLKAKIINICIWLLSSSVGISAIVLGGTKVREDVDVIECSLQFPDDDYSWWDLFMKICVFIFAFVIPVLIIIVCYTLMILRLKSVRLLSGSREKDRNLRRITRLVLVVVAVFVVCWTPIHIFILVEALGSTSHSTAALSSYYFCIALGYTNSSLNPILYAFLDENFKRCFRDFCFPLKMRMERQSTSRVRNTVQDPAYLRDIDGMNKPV

Chain of Mu-type opioid receptor (Bos taurus) (P79350 whole entry): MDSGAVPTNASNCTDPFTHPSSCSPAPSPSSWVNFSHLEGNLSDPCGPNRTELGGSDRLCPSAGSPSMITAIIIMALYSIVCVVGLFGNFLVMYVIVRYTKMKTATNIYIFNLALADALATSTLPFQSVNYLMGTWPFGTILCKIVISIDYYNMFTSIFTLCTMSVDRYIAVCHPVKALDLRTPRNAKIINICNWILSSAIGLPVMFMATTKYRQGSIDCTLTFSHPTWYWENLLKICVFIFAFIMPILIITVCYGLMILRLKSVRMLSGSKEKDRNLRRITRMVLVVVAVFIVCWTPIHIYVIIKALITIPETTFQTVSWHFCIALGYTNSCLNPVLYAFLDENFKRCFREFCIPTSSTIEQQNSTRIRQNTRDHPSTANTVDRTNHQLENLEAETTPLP
Chain of Mu-type opioid receptor (P79350 whole entry): as above
Chain of Delta-type opioid receptor (Homo sapiens) (P41143 whole entry): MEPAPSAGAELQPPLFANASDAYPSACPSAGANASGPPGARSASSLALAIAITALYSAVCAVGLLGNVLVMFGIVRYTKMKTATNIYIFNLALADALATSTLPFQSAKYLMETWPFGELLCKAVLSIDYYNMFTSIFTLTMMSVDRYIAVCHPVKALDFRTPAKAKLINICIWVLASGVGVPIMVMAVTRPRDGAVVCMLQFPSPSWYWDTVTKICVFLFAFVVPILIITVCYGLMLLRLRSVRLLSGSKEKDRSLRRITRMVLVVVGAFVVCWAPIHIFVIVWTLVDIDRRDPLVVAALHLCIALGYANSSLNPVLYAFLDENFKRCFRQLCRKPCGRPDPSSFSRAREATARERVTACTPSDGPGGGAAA

CN1CC[C@]23c4c5ccc(O)c4O[C@H]2C(=O)CC[C@@]3(NC(=O)CSSCC(=O)N[C@@]23CCC(=O)[C@@H]4Oc6c(O)ccc7c6[C@@]42CCN(C)[C@@H]3C7)[C@H]1C5
Activity [1]: 25
inhibition [2]: 50%
pIC50 (Mu-type opioid receptor): 9.40

CN1CC[C@]23c4c5ccc(O)c4O[C@H]2[C@@H](O)C=C[C@H]3[C@H]1C5
Activity [3]: 67

C=CCN(CC=C)[C@@H](Cc1ccc(O)cc1)C(=O)NC(C)(C)C(=O)NC(C)(C)C(=O)N[C@@H](Cc1ccccc1)C(=O)N[C@@H](CC(C)C)C(=O)O ({Tyr(Nα,Nα-allyl2)}-[Aib][Aib]FL-OH)
Activity [3]: 24

Oc1ccc2c3c1O[C@H]1c4[nH]c5ccccc5c4C[C@@]4(O)[C@@H](C2)N(CC2CC2)CC[C@]314
Activity [3]: 25

O=C(CSSCC(=O)N[C@@]12CCC(=O)[C@@H]3Oc4c(O)ccc5c4[C@@]31CCN(CC1CC1)[C@@H]2C5)N[C@@]12CCC(=O)[C@@H]3Oc4c(O)ccc5c4[C@@]31CCN(CC1CC1)[C@@H]2C5
pIC50 (Mu-type opioid receptor): 8.48
inhibition [4]: 63%
Activity [5]: 25
Activity [6]: 30
